Measured values taken from ChEMBL document CHEMBL4819122, “Novel 4-(piperazin-1-yl)quinolin-2(1H)-one bearing thiazoles with antiproliferative activity through VEGFR-2-TK inhibition” (Bioorg Med Chem, 2021).
Activity calls are given as the source filed them. The calls are words filed in the database; no cut-off is given here.

Key:
T47D [1] = test: Induction of cell cycle arrest in human T47D cells assessed as increase in accumulation at G0/G1 phase after 24 hrs by propidium iodide/Annexin V staining based FACScan flow cytometry(reference value: 52.59%); assay type: functional
A498 = test: Cytotoxicity against human A498 assessed as growth inhibition at 10 uM by NCI protocol relative to control; assay type: functional; conditions: read-out: GI
Procedure, shortened: (§1)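 Run by NCI as a single-dose screen at 10 μM across the sixty-cell-line panel, which covers nine human tumour tissue types. The read-out is percent growth inhibition of treated cells relative to untreated cells.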

CAKI-1 = test: Cytotoxicity against human Caki1 assessed as growth inhibition at 10 uM by NCI protocol relative to control; assay type: functional; conditions: read-out: GI; procedure, shortened: as §1
UACC-62 = test: Cytotoxicity against human UACC-62 assessed as growth inhibition at 10 uM by NCI protocol relative to control; assay type: functional; conditions: read-out: GI
Procedure, shortened: (§2)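 Run by the NCI under its standard protocol: one dose of 10 μM against a sixty-line panel from nine human tumour tissues. Result given as percent growth inhibition of treated cells relative to untreated cells.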

T47D [2] = test: Induction of apoptosis in human T47D cells assessed as early apoptotic cells after 24 hrs by Annexin V-FITC/propidium iodide staining based flow cytometric analysis (reference value: 0.66 %); assay type: functional
T47D [3] = test: Induction of apoptosis in human T47D cells assessed as late apoptotic cells after 24 hrs by Annexin V-FITC/propidium iodide staining based flow cytometric analysis (reference value: 0.21 %); assay type: functional
MCF10 = test: Cytotoxicity against human MCF10 cells assessed as reduction in cell viability after 3 hrs by MTT assay; conditions: MCF10, 3 h
SR = test: Cytotoxicity against human SR assessed as growth inhibition at 10 uM by NCI protocol relative to control; assay type: functional; conditions: read-out: GI; procedure, shortened: as §2
HCT-116 = test: Cytotoxicity against human HCT-116 assessed as growth inhibition at 10 uM by NCI protocol relative to control; assay type: functional; conditions: read-out: GI; procedure, shortened: as §1
EKVX = test: Cytotoxicity against human EKVX assessed as growth inhibition at 10 uM by NCI protocol relative to control; assay type: functional; conditions: read-out: GI; procedure, shortened: as §1
T47D [4] = test: Induction of cell cycle arrest in human T47D cells assessed as increase in accumulation at G2/M phase after 24 hrs by propidium iodide/Annexin V staining based FACScan flow cytometry(reference value: 12.79%); assay type: functional
HOP-92 = test: Cytotoxicity against human HOP-92 assessed as growth inhibition at 10 uM by NCI protocol relative to control; assay type: functional; conditions: read-out: GI; procedure, shortened: as §1
SF-539 = test: Cytotoxicity against human […] assessed as growth inhibition at 10 uM by NCI protocol relative to control; assay type: functional; conditions: read-out: GI; procedure, shortened: as §1
T47D [5] = test: Induction of apoptosis in human T47D cells assessed as total apoptotic cells after 24 hrs by Annexin V-FITC/propidium iodide staining based flow cytometric analysis (reference value: 2.61 %); assay type: functional
MDA-MB-435 = test: Cytotoxicity against human MDA-MB-435 assessed as growth inhibition at 10 uM by NCI protocol relative to control; assay type: functional, cell-based; procedure, shortened: as §1
MDA-MB-468 = test: Cytotoxicity against human MDA-MB-468 assessed as growth inhibition at 10 uM by NCI protocol relative to control; assay type: functional; conditions: read-out: GI; procedure, shortened: as §1
T47D [6] = test: Induction of cell cycle arrest in human T47D cells assessed as increase in accumulation at S phase after 24 hrs by propidium iodide/Annexin V staining based FACScan flow cytometry(reference value: 34.62%); assay type: functional
T47D [7] = test: Cytotoxicity against human T47D cells assessed as reduction in cell viability after 3 hrs by MTT assay
T47D [8] = test: Induction of apoptosis in human T47D cells assessed as necrotic cells after 24 hrs by Annexin V-FITC/propidium iodide staining based flow cytometric analysis (reference value: 1.74%); assay type: functional
T47D [9] = test: Cytotoxicity against human T-47D assessed as growth inhibition at 10 uM by NCI protocol relative to control; assay type: functional; conditions: read-out: GI; procedure, shortened: as §2
IGROV-1 = test: Cytotoxicity against human IGROVI assessed as growth inhibition at 10 uM by NCI protocol relative to control; assay type: functional; conditions: read-out: GI; procedure, shortened: as §1
UO-31 = test: Cytotoxicity against human UO31 assessed as growth inhibition at 10 uM by NCI protocol relative to control; assay type: functional; conditions: read-out: GI; procedure, shortened: as §2
T47D [10] = test: Induction of cell cycle arrest in human T47D cells assessed as increase in accumulation at pre G1 phase after 24 hrs by propidium iodide/Annexin V staining based FACScan flow cytometry(reference value: 2.61%); assay type: functional
MOLT-4 = test: Cytotoxicity against human MOLT-4 assessed as growth inhibition at 10 uM by NCI protocol relative to control; assay type: functional; conditions: read-out: GI; procedure, shortened: as §1
786-0 = test: Cytotoxicity against human 786-0 assessed as growth inhibition at 10 uM by NCI protocol relative to control; assay type: functional; conditions: read-out: GI; procedure, shortened: as §1

O=C(CN1CCN(c2cc(=O)[nH]c3ccc(F)cc23)CC1)Nc1nc(-c2ccccc2)cs1
Activity (T47D [1]): 41.31% | inhibition of growth at 10 µM (A498): 27.9% | inhibition of growth at 10 µM (CAKI-1): 17.4% | inhibition of growth at 10 µM (UACC-62): 14.4% | Activity (T47D [2]): 2.31% | Activity (T47D [3]): 27.88% | IC50 (MCF10): 39.4 µM | inhibition of growth at 10 µM (SR): 21.2% | inhibition of growth at 10 µM (HCT-116): 16% | inhibition of growth at 10 µM (EKVX): 14.6% | Activity (T47D [4]): 6.3% | inhibition of growth at 10 µM (HOP-92): 10.9% | inhibition of growth at 10 µM (SF-539): 13.3% | Activity (T47D [5]): 43.05% | growth inhibition (GI) (MDA-MB-435): inactive | inhibition of growth at 10 µM (MDA-MB-468): 12.5% | Activity (T47D [6]): 52.39% | IC50 (T47D [7]): 7.2 µM | Activity (T47D [8]): 12.86% | inhibition of growth at 10 µM (T47D [9]): 29.6% | inhibition of growth at 10 µM (IGROV-1): 16.1% | inhibition of growth at 10 µM (UO-31): 24.2% | Activity (T47D [10]): 43.05% | inhibition of growth at 10 µM (MOLT-4): 13.3% | inhibition of growth at 10 µM (786-0): 10.3%
